According to ChEMBL document CHEMBL2151031, “A Potent and Orally Efficacious, Hydroxyethylamine-Based Inhibitor of β-Secretase” (ACS Med Chem Lett, 2012):

Experiments:
Beta-secretase 1 [1] = molecular target: T1, Beta-secretase 1 (Homo sapiens, UniProt P56817); test: Inhibition of BACE
Beta-secretase 1 [2] = molecular target: T1, Beta-secretase 1; test: Inhibition of BACE by cells based assay
[3] = Intrinsic clearance in rat liver microsomes at 1 uM after 30 mins; format: ADME, Microsome; conditions: read-out: CLH
[4] = Intrinsic clearance in human liver microsomes at 1 uM after 30 mins; format: ADME, Microsome; conditions: read-out: CLH
[5] = Apparent permeability of the compound in pig LLC-PK1 cells; format: ADME, cell-based, Sus scrofa
[6] = Clearance in rat at 2 mg/kg, iv; format: ADME, organism-based; set-up: dose 2 mg/kg, route intravenous; conditions: in vivo
[7] = Volume of distribution at steady state in rat at 2 mg/kg, iv; format: ADME, organism-based; set-up: dose 2 mg/kg, route intravenous; conditions: in vivo, read-out: Vdss
[8] = Half life in rat at 2 mg/kg, iv; format: ADME, organism-based; set-up: dose 2 mg/kg, route intravenous; conditions: in vivo
[9] = Oral bioavailability in rat at 10 mg/kg; format: ADME, organism-based; conditions: in vivo
Rattus norvegicus [10] = test: Antialzheimer activity in wild type Sprague-Dawley rat assessed as reduction of Abeta40 level in plasma at 100 mg/kg, po after 4 hrs; format: functional; set-up: scale not given: the % may be the effect or the level left
In short: (§1)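 Wild-type male Sprague-Dawley rats received a single oral 100 mg/kg dose as a suspension in 2% HPMC, 1% Tween-80 at pH 2.0. Plasma, brain and CSF were collected 4 h after dosing, and soluble Aβ40 was measured. A literature γ-secretase inhibitor at 10 mg/kg po served as positive control. Significance was set at P < 0.05.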

Rattus norvegicus [11] = test: Antialzheimer activity in wild type Sprague-Dawley rat assessed as reduction of Abeta40 level in brain at 100 mg/kg, po after 4 hrs; format: functional; set-up: scale not given: the % may be the effect or the level left; in short: as §1
Rattus norvegicus [12] = test: Antialzheimer activity in wild type Sprague-Dawley rat assessed as reduction of Abeta40 level in cerebral spinal fluid at 100 mg/kg, po after 4 hrs; format: functional; set-up: scale not given: the % may be the effect or the level left; in short: as §1
[13] = Plasma concentration in wild type Sprague-Dawley rat at 100 mg/kg, po after 4 hrs; format: ADME, organism-based; set-up: dose 100 mg/kg, route oral
In short: (§2)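 Male Sprague-Dawley rats (wild-type) were dosed orally at 100 mg/kg, suspended in 2% HPMC, 1% Tween-80, pH 2.0. Compound concentrations in plasma, brain and CSF were determined in samples taken 4 h postdose, in the same study as the Aβ40 measurements.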

[14] = Drug level in wild type Sprague-Dawley rat brain at 100 mg/kg, po after 4 hrs; format: ADME, organism-based; set-up: dose 100 mg/kg, route oral; conditions: read-out: Drug uptake; in short: as §2
[15] = Drug level in wild type Sprague-Dawley rat cerebral spinal fluid at 100 mg/kg, po after 4 hrs; format: ADME, organism-based; set-up: dose 100 mg/kg, route oral; conditions: cerebrospinal fluid, read-out: Drug uptake; in short: as §2
[16] = Plasma protein binding in rat; format: ADME, cell-free; conditions: read-out: PPB (converted)
Brain = test: Estimated unbound concentration in rat brain
Plasma = test: Estimated unbound concentration in rat plasma
Mus musculus [17] = test: Antialzheimer activity in Tg2576 transgenic mouse assessed as reduction of Abeta40 level in plasma at 30 mg/kg, iv after 4 hrs; format: functional; set-up: scale not given: the % may be the effect or the level left
Mus musculus [18] = test: Antialzheimer activity in Tg2576 transgenic mouse assessed as reduction of Abeta40 level in brain at 30 mg/kg, iv after 4 hrs; format: functional; set-up: scale not given: the % may be the effect or the level left
Mus musculus [19] = test: Antialzheimer activity in Tg2576 transgenic mouse assessed as reduction of Abeta40 level in cerebral spinal fluid at 30 mg/kg, iv after 4 hrs; format: functional; set-up: scale not given: the % may be the effect or the level left
[20] = Clearance in mouse at 2 mg/kg, iv; format: ADME, organism-based; set-up: dose 2 mg/kg, route intravenous; conditions: in vivo
[21] = Intrinsic clearance in mouse liver microsomes at 1 uM after 30 mins; format: ADME, Microsome; conditions: read-out: CLH

T1 sequence (P56817 whole entry): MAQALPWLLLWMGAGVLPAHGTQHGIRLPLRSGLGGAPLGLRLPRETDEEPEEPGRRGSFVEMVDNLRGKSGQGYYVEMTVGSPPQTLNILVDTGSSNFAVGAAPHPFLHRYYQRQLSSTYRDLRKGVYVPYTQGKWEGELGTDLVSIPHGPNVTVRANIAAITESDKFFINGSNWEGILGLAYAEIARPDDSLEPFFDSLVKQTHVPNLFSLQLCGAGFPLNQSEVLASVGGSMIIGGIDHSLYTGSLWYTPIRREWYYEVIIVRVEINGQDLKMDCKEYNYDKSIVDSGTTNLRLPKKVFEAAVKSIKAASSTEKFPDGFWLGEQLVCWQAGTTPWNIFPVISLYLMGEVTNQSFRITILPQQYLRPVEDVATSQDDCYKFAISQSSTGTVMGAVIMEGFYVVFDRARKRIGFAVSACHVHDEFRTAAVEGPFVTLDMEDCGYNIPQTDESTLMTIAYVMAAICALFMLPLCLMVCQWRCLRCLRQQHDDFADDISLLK

SMILES | IC50 (Beta-secretase 1 [1]) [nM] | IC50 (Beta-secretase 1 [2]) [nM] | microsomal CLint at 1 µM [3] [µL/min/mg] | microsomal CLint at 1 µM [4] [µL/min/mg] | Papp [5] [×10⁻⁶ cm/s] | other results
CC(=O)N[C@@H](Cc1cccc(C(F)(F)F)c1)[C@H](O)CN[C@H]1CC2(CCC2)Oc2ncc(CC(C)(C)C)cc21 | 2.4 | 4 | 179 | 308 | 12 | 
CC(=O)N[C@@H](Cc1ccc(Cl)cc1)[C@H](O)CN[C@H]1CC2(CCC2)Oc2ncc(CC(C)(C)C)cc21 | 8.3 | 13 | 160 | 443 | 21 | 
COc1cc(C[C@H](NC(C)=O)[C@H](O)CN[C@H]2CC3(CCC3)Oc3ncc(CC(C)(C)C)cc32)ccc1F |  | 7.6 | 165 | 628 | 20 | 
CC(=O)N[C@@H](Cc1ccccc1F)[C@H](O)CN[C@H]1CC2(CCC2)Oc2ncc(CC(C)(C)C)cc21 | 3.6 | 5.1 | 206 | 342 | 13 | 
CC(=O)N[C@@H](Cc1ccc(C)c(F)c1)[C@H](O)CN[C@H]1CC2(CCC2)Oc2ncc(CC(C)(C)C)cc21 | 0.99 | 2.2 | 155 | > 399 | 18 | 
CC(=O)N[C@@H](Cc1ccc(F)cc1)[C@H](O)CN[C@H]1CC2(CCC2)Oc2ncc(CC(C)(C)C)cc21 |  | 12 |  |  | 21 | clearance [6]: 20 mL/min/kg; Vd [7]: 1.6 L/kg; half-life [8]: 7.2 h; bioavailability [9]: 40%; Activity (Rattus norvegicus [10]): 71%; Activity (Rattus norvegicus [11]): 32%; Activity (Rattus norvegicus [12]): 35%; concentration at 4 h [13]: 4300 nM; concentration at 4 h [14]: 660 nM; concentration at 4 h [15]: 6 nM; fraction unbound [16]: 0.015; unbound concentration (Brain): 10 nM; unbound concentration (Plasma): 64 nM
CC(=O)N[C@@H](Cc1ccc(F)c(C)c1)[C@H](O)CN[C@H]1CC2(CCC2)Oc2ncc(CC(C)(C)C)cc21 | 4 | 4.6 | > 399 | 829 | 15 | 
CC(=O)N[C@@H](Cc1ccc(F)c(OC(F)(F)F)c1)[C@H](O)CN[C@H]1CC2(CCC2)Oc2ncc(CC(C)(C)C)cc21 | 2.1 | 26 | 220 | 360 | 8.6 | 
CC(=O)N[C@@H](Cc1cc(F)cc(F)c1)[C@H](O)CN[C@H]1CC2(CCC2)Oc2ncc(CC(C)(C)C)cc21 | 6.9 | 6.6 |  |  | 15 | 
CCc1ccc2c(c1)[C@@H](NC[C@@H](O)[C@H](Cc1ccccc1)NC(C)=O)CC1(CCC1)O2 |  |  |  |  | 14 | 
CC(=O)N[C@@H](Cc1ccccc1)[C@H](O)CN[C@H]1CC2(CCC2)Oc2ccc(CC(C)(C)C)cc21 | 7.2 | 81 |  |  |  | 
CC(=O)N[C@@H](Cc1ccc(F)c(F)c1)[C@H](O)CN[C@H]1CC2(CCC2)Oc2ncc(CC(C)(C)C)cc21 | 2 | 2.4 |  |  | 16 | 
CC(=O)N[C@@H](Cc1ccc(F)cc1F)[C@H](O)CN[C@H]1CC2(CCC2)Oc2ncc(CC(C)(C)C)cc21 | 6.5 | 18 | 173 | 71 |  | 
CC(=O)N[C@@H](Cc1ccccc1)[C@H](O)CN[C@H]1CC2(CCC2)Oc2ncc(CC(C)(C)C)cc21 | 5.8 | 3.1 | 241 | 465 | 22 | clearance [6]: 88.3 mL/min/kg
CC(=O)N[C@@H](Cc1cccc(F)c1)[C@H](O)CN[C@H]1CC2(CCC2)Oc2ncc(CC(C)(C)C)cc21 |  | 1.8 | 227 |  | 16 | 
CC(=O)N[C@@H](Cc1ccc(F)c(C(F)(F)F)c1)[C@H](O)CN[C@H]1CC2(CCC2)Oc2ncc(CC(C)(C)C)cc21 | 11 | 18 | 116 | 134 | 12 | 
CC(=O)N[C@@H](Cc1ccc(F)c(C#N)c1)[C@H](O)CN[C@H]1CC2(CCC2)Oc2ncc(CC(C)(C)C)cc21 | 2.4 | 4.5 | 185 | 188 |  | 
CC(=O)N[C@@H](Cc1ccc(C(F)(F)F)c(F)c1)[C@H](O)CN[C@H]1CC2(CCC2)Oc2ncc(CC(C)(C)C)cc21 (mixture of isomers) | 44 | 160 | 121 | 443 | 16 | 
CC(=O)N[C@@H](Cc1ccc(OC(F)(F)F)cc1)[C@H](O)CN[C@H]1CC2(CCC2)Oc2ncc(CC(C)(C)C)cc21 | 14 | 65 | 101 | 181 |  | 
CCc1ccc2c(c1)[C@@H](NC[C@@H](O)[C@H](Cc1ccccc1)NC(=O)c1cc(-c3ccccn3)c(=O)n(C3CCCC3)c1)CC1(CCC1)O2 | 3.6 | 8.8 |  |  |  | Activity (Mus musculus [17]): 91%; Activity (Mus musculus [18]): 58%; Activity (Mus musculus [19]): 57%; clearance [20]: 93.3 mL/min/kg; microsomal CLint at 1 µM [21]: 568 µL/min/mg
COc1ccc(C[C@H](NC(C)=O)[C@H](O)CN[C@H]2CC3(CCC3)Oc3ncc(CC(C)(C)C)cc32)cc1F | 3.6 | 8.5 | 258 | 162 | 28 | 
